Screens from PubChem.
SIAE primary: inhibitors of human sialic acid acetylesterase SIAE; Q9HAT2; SIAE FP-Rh probe binding, fluorescence polarization; hit rate 0.69% among 370,000; inhibition, % at 9.66 µM;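 active = inhibition above a cutoff: mean of compounds within the control limits plus 3 SD of those, cut at about 17% in these data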;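 also: 0% = plate median of compound wells and 100% = probe without SIAE protein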
ABHD4 inh: ABHD4 (mouse) inhibition, primary FP screen; Q8VD66; purified mABHD4, FP-Rh probe fluorescence polarization; inhibition, % at 8.92 µM; hit rate 0.54% among 370,000; AID 720543;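 active = inhibition exceeding the mean over every tested compound plus 3 SD, cut at about 30% in these data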;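 also: 0% = plate median of compound wells and 100% = S159A mutant with DMSO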
Target sequence (Q8VD66 whole entry, looked up): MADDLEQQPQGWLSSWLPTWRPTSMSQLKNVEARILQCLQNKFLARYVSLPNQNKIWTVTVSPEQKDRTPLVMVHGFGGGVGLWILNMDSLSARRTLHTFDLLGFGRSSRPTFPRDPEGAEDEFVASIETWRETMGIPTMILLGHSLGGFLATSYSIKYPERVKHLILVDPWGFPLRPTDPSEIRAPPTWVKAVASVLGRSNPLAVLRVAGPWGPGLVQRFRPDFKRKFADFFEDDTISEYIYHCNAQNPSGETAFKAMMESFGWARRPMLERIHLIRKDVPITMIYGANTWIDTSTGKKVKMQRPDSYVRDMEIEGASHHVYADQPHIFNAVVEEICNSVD
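Material: mouse ABHD4 enzyme, wild type; Benchmarks: S159A mutant high control, sample median low control; Buffer or medium: HEPES pH 7.0, NaCl, Pluronic buffer; Signal: fluorescence polarization; Read-out: percent inhibition of probe binding, normalized to plate controls; Timing: pre-incubation 45 min, probe exposure 60 min, at 25 °C; Dosing: 8.92 µM, single dose.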
PME-1 inh: blocks human protein phosphatase methylesterase 1; hit rate 0.53% among 320,000; inhibition, % at 5.9 µM; recombinant PME-1, FP-Rh probe fluorescence polarization; AID 2130;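 active = inhibition above the campaign mean of all compounds plus 3 SD, cut at about 26% in these data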;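 also: competitive labeling of PME-1 active site by serine hydrolase directed probe; 0% = PME-1 with DMSO and 100% = wells lacking PME-1 enzyme; inhibitors block probe labeling so polarization falls and inhibition rises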
Target sequence (Q9Y570 whole entry, looked up): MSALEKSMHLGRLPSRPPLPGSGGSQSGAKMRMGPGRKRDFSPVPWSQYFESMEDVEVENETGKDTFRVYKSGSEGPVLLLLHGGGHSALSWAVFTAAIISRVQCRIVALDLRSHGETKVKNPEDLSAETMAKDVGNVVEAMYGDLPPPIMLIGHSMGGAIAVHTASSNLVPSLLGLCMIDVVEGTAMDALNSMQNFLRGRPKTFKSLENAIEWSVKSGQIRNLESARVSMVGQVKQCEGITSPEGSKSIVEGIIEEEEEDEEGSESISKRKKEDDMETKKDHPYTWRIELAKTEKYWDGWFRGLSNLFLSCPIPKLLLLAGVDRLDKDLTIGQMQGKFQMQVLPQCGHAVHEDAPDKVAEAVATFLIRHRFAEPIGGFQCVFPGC
Fam108B inh: blocks mouse Fam108B hydrolase in RBBP9 counter-screen; hit rate 0.33% among 300,000; recombinant Fam108B, FP-Rh probe fluorescence polarization; inhibition, % at 9.51 µM; AID 1947;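 active = inhibition above the screen mean inhibition plus 3 SD, computed separately per campaign, cut at about 18% in these data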;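 also: inhibitors lower polarization as less probe binds the enzyme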
HTRA1 inhibitor: blocks human HTRA1 serine peptidase; Q92743; recombinant HTRA1, FP-rhodamine activity-based probe, fluorescence polarization; inhibition, % at 5.96 µM; hit rate 0.5% among 340,000; in the data active = inhibition above about 36%;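 also: 0% = enzyme with DMSO and 100% = wells lacking enzyme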
TCR CD3 inh: human TCR-CD3 binding inhibition. TAMRA-labeled TCR probe fluorescence, biochemical. inhibition, % at 9.4 µM. hit rate 0.37% among 360,000. AID 651800;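 also: recombinant mutant TCR 2C K166C tagged with TAMRA read by polarization; 0% = receptor in buffer alone and 100% = receptor with positive control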
BSA probe FL: BSA probe counter-screen for TCR-CD3 inhibitors; hit rate 10% among 1,200; shares compounds with TCR CD3 inh; TAMRA-labeled BSA probe fluorescence counterscreen; inhibition, % at 9.4 µM; AID 652035; in the data active = inhibition above about 23%;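 also: 0% = buffer low control and 100% = reference high control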
TCR-CD3 conf: TCR-CD3 interaction inhibition, confirmation | inhibition, % at 9.4 µM | shares compounds with TCR CD3 inh | hit rate 48% among 1,200 | TAMRA-labeled TCR probe fluorescence binding assay
* = called active by the depositor; · = not tested or not shown. This is a sample that favours compounds with a hit; in the whole collection about 1.8% have one here. Rule as the data show it, unless noted: active = inhibition above about 19%; inactive = the rest.

SMILES | SIAE primary | ABHD4 inh | PME-1 inh | Fam108B inh | HTRA1 inhibitor | TCR CD3 inh | BSA probe FL | TCR-CD3 conf
NC(=O)[C@@H]1CC2(CC(c3cccc(NC(=O)CC(c4ccccc4)c4ccccc4)c3)=NO2)CN1C(=O)COc1ccc(Cl)cc1 (some centres not stated) | -68 | -73 | -60 | -37 | -125 | 32* | 14 | 31*
Cc1c(O)cc2c(c1O)C(=O)CC(c1ccc(O)cc1)O2 (configuration not stated) | -2 | -3 | -1 | 2 | 3 | 34* | 0 | 22*
CCc1ccc(-n2c(=S)sc3c(=O)[nH]c(SCC(=O)NC4CCCCC4)nc32)cc1 | -5 | 4 | · | · | -5 | -1 | · | ·
Nc1ncc(-c2ccc(F)cc2)nc1N1CCN(CCO)CC1 | 1 | 4 | · | · | · | 0 | · | ·
CC(OC(=O)c1ccc(NC(=O)CC#N)cc1)C(=O)NC(c1ccccc1)c1ccccc1 (configuration not stated) | -51 | -56 | · | · | -77 | 29* | 4 | 1
Cc1cc([N+](=O)[O-])cc(/C=N\NC(=O)C2COc3ccccc3O2)c1O (configuration not stated) | 2 | 4 | 5 | 2 | 10 | 31* | -1 | 29*
CC(=O)c1c(C)[nH]c(C(=O)OCc2nnc(-c3ccc([N+](=O)[O-])cc3)o2)c1C | 10 | 18 | · | · | 8 | 26* | 2 | 9
Cc1cc(C)nc(SCCC(=O)Nc2ccccc2C)n1 | -2 | 4 | 2 | -6 | 4 | 107* | 4 | 0
CNC(=S)NNC(=O)c1cccn(Cc2cccc(Cl)c2)c1=O | 9 | 13 | 2 | -2 | -1 | 22* | -9 | 27*
CN(C)c1ccc(C(=O)N/N=C/c2cc(Br)cc(Br)c2O)cc1 | -3 | 20 | -3 | 5 | · | 33* | 0 | 43*
CCn1c(C)nc2cc(C(=O)NNC(=S)NC(=O)c3ccc(OC)cc3)ccc21 | 2 | -4 | 0 | 2 | 0 | 36* | -1 | 32*
Cc1ccc(S(=O)(=O)Nc2ccccc2F)cc1C(=O)NNC(=O)c1ccccc1O | 6 | 5 | -1 | -2 | 26 | 19* | 12 | 25*
COc1ccc(/C=C2\CC3(OC(=O)C4CCCC4)CCCN2C3)cc1 (configuration not stated) | -2 | 3 | · | · | · | · | · | ·
C[C@H](CO)N1C[C@H](C)[C@@H](CN(C)C(=O)NC2CCCCC2)Oc2c(NC(=O)C3CCCCC3)cccc2C1=O | 5 | 6 | · | · | -1 | 1 | · | ·
COC(=O)[C@]12C[C@H](CC(=O)NCc3ccc(OC)c(OC)c3)C(=O)N(Cc3cccc4ccccc34)C1=C[C@H](COCc1ccccc1)O[C@@H]2C | -4 | -11 | · | · | · | · | · | ·
N#C/C(=C(/O)c1ccc(Cl)cc1)c1nc2ccccc2[nH]1 | 1 | 2 | -3 | 0 | 0 | 0 | · | ·
CC(=O)c1sc(Nc2nc3cc4c(cc3s2)OCO4)nc1C | 4 | 4 | · | · | 2 | 3 | · | ·
CCOC(=O)c1cnc(Cc2ccccc2)[nH]c1=O | -3 | 0 | -5 | 0 | 0 | 33* | 2 | 1
Cc1ccc2c(c1)c1c(n2C)C(C(N)=O)CCC1 (configuration not stated) | 1 | 5 | 4 | 2 | 3 | 10 | · | ·
C=CCN1[C@H](C#N)[C@@H](c2ccc(C#Cc3cccc(OC)c3)cc2)[C@H]1CO | 5 | 1 | · | · | · | · | · | ·
Clc1ccc2nc(CSCc3ccccc3)cn2c1 | 1 | -5 | 1 | -3 | 1 | 39* | 2 | 1
Cc1nc2ccccc2n1CC(=O)c1ccc(O)c(O)c1 | 2 | 16 | 0 | · | 14 | 45* | -7 | 37*
O=C(Nc1ccc([N+](=O)[O-])cc1)c1ccccc1F | -1 | -3 | 5 | -2 | -1 | 9 | · | ·
COc1ccc(-c2nc3ccccc3nc2-c2ccc(OC)c(OC)c2)cc1OC | 2 | -3 | 0 | 4 | -4 | 1 | · | ·
CCC(C)Sc1ccc(-c2nc3ccc(C)cn3c2NCc2ccccc2)cc1OC (configuration not stated) | · | · | 11 | 12 | 12 | · | · | ·
SMILES | SIAE primary | ABHD4 inh | PME-1 inh | Fam108B inh | HTRA1 inhibitor | TCR CD3 inh | BSA probe FL | TCR-CD3 conf
CCCn1c(NC(=O)c2ccccc2)nc(Cc2ccccc2)c1Cc1ccccc1 | -6 | 5 | · | · | · | · | · | ·
O=C(Cc1c[nH]c2ccccc12)Nc1ccc(Nc2cccnc2)c(Br)c1 | 8 | 11 | · | · | · | 1 | · | ·
CCC(=O)Nc1ccc2nc3c(=O)[nH]c(=S)[nH]c3nc2c1 | 1 | 7 | 5 | 8 | 16 | 29* | -3 | 28*
O=C(Oc1ccc2c3c(c(=O)oc2c1)CCCC3)c1cccs1 | -10 | 1 | 2 | 1 | -17 | -4 | · | ·
Cn1ncc2c(Nc3cccc(Cl)c3)nc(Nc3cccc(Cl)c3)nc21 | -31 | -73 | -34 | -34 | -72 | 1 | · | ·
Cc1ccc(N/C=C/C(=O)c2cccs2)cc1C | 0 | -5 | 4 | 3 | · | 11 | · | ·
CNC(=S)NNC(=O)c1cccn(Cc2ccc(Cl)c(Cl)c2)c1=O | 10 | 16 | 4 | 1 | -10 | 22* | 1 | 27*
Cc1cc2oc3ccc(NCCCn4ccnc4)cc3c(=O)c2cc1C | -8 | 13 | -3 | 8 | 3 | 35* | 1 | 20*
COc1cc(/C=N/NC(=O)C(=O)/C=C2\NC(C)(C)Cc3ccccc32)ccc1O | 0 | 9 | 10 | 0 | 8 | 26* | -9 | 14
Cc1cc(C(=O)NNC(=S)NC2CCCCC2)cs1 | 9 | 5 | 2 | 2 | 0 | -12 | · | ·
Cc1ccc(/C=C2/SC(=S)N(CCCC(=O)Nc3ccc(O)cc3)C2=O)cc1 | 6 | -14 | · | · | -5 | -4 | · | ·
CC(C)(CNC(=O)CC1C(=O)NCCN1Cc1cccc(F)c1)N1CCOCC1 (configuration not stated) | 1 | 4 | 6 | 5 | 1 | 4 | · | ·
Cc1cc2c(s1)c1cnn(Cc3c(Cl)ccc(C)c3F)c(=O)c1n2C | 3 | 1 | · | · | · | · | · | ·
CCN(CC)C(=O)CSc1ncnc2c(-c3cccs3)nsc12 | -5 | 5 | 8 | 5 | -32 | 20* | -4 | 12
CC1=NN(C(N)=S)C(=O)C1N=Nc1cccc(Cl)c1C (configuration not stated) | 10 | 5 | 3 | 7 | 6 | 5 | · | ·
CSCCC1NC(=O)N(CC(=O)Nc2ccc3c(c2)OCCO3)C1=O (configuration not stated) | 2 | 0 | · | · | -2 | 6 | · | ·
